The test system of assay [1] is PC-3. The assay can be described thus: Cytotoxicity against human PC3 cells after 72 hrs by MTT assay. The class given is functional, cell-based. An outline of the steps:
(§1)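 MTT reduction read by spectrophotometry after 72 h compound exposure; growth measured as treated vs control optical density, IC50 taken as the concentration giving 50% growth reduction. Six replicates per condition. Cells grown in RPMI with 10% heat-inactivated FBS, 4 mM glutamine, gentamicin and penicillin–streptomycin; NHDF fibroblasts were instead kept in FGM-2 fibroblast medium.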

Assay [2] concerns U-251. The assay can be described thus: Cytotoxicity against human U251 cells after 72 hrs by MTT assay. It is filed as functional, cell-based. The procedure, abridged: as §1
On the technique in general: Tetrazolium dyes change colour on reduction, which living cells bring about.

Assay [3] in a line: Cytotoxicity against human Hs683 cells after 72 hrs by MTT assay. The class given is functional, cell-based, Hs 683. The procedure, abridged:
as §1

A short description of assay [4]: Cytotoxicity against human U373 cells after 72 hrs by MTT assay. The class given is functional, cell-based, U-373MG ATCC. The procedure, abridged: as §1
The test system of assay [5] is MCF7. The assay can be described thus: Cytotoxicity against human MCF7 cells after 72 hrs by MTT assay. The class given is functional, cell-based. An outline of the steps:
as §1

The subject of assay [6] is A549. The assay can be described thus: Cytotoxicity against human A549 cells after 72 hrs by MTT assay. It is filed as functional, cell-based. The procedure, abridged:
as §1

The test system of assay [7] is SK-MEL-28. The assay can be described thus: Cytotoxicity against human SK-MEL-28 cells after 72 hrs by MTT assay. The class given is functional, cell-based. The procedure, abridged:
as §1

Assay [8] concerns PC-3. The assay can be described thus: Induction of apoptosis in human PC3 cells at 1 uM after 72 hrs by TUNEL staining. It is filed as functional. The procedure, abridged:
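TUNEL apoptosis staining with a commercial kit, read by flow cytometry. PC3 prostate cells were untreated or exposed to 1 μM for 72 h, four replicates. Kit-supplied lymphoma cells served as extra negative and positive controls.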

Assay [9] deals with HaCaT. The assay can be described thus: Cytotoxicity against human HaCaT cells after 72 hrs by MTT assay. The class given is cell-based. An outline of the steps:
as §1

In assay [10] the test system is Hs 683. The assay can be described thus: Induction of apoptosis in human Hs683 cells at 1 uM after 72 hrs by TUNEL staining. The class given is functional, cell-based.
Assay [11] is described as follows: Induction of ROS production in human U373 cells at 10 uM after 72 hrs by flow cytometry. The class given is functional, U-373MG ATCC. The procedure, abridged: (§2)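 Hs683 and U373 glioma cells were exposed to 10 μM for 48 and 72 h; the positive control was 4 mM H2O2 for 1 h. Cells were then loaded with 20 μM DCFH-DA in phenol-red-free RPMI for 1 h at 37 °C, washed twice and detached. Fluorescence was measured by flow cytometry, run once in quadruplicate.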

Assay [12] relates to HBL-100. The assay can be described thus: Cytotoxicity against human HBL100 cells after 72 hrs by MTT assay. It is filed as cell-based. The following applies: HBL-100, 72 h. An outline of the steps:
as §1

The test system of assay [13] is U-373MG ATCC. The assay can be described thus: Induction of ROS production in human U373 cells at 10 uM after 48 hrs by flow cytometry. It is filed as functional, cell-based. The procedure, abridged: as §2
(A flow cytometer gives signals particle by particle.)

In assay [14] the test system is U-373MG ATCC. The assay can be described thus: Cytotoxicity against human U373 cells assessed as growth inhibition at 10 uM […] by quantitative video microscopic analysis. The class given is functional, cell-based. An outline of the steps: (§3)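 Computer-assisted phase-contrast time-lapse microscopy in T25 flasks with 10 μM compound. Cells were counted on images at 6, 12, 24 h for U373 and A549, and at 24, 48, 72 h for SKMEL-28. Global growth is last-image count over first-image count. The ratio index is treated global growth over untreated control global growth. Run in triplicate.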

Assay [15] relates to A549. The assay can be described thus: Cytotoxicity against human A549 cells assessed as growth inhibition at 10 uM […] by quantitative video microscopic analysis. It is filed as functional, cell-based. An outline of the steps: as §3
The subject of assay [16] is Hs 683. The assay can be described thus: Induction of ROS production in human Hs683 cells at 10 uM after 72 hrs by flow cytometry. It is filed as functional. The procedure, abridged:
as §2

In assay [17] the test system is U-373MG ATCC. The assay can be described thus: Induction of apoptosis in human U373 cells at 1 uM after 72 hrs by TUNEL staining. It is filed as functional, cell-based.
Assay [18] has as its system SK-MEL-28. The assay can be described thus: Cytotoxicity against human SK-MEL-28 cells assessed as growth inhibition at 10 uM after 24 to 72 hrs by quantitative video microscopic analysis. The class given is functional, cell-based. The procedure, abridged:
as §3

Assay [19] has as its system LoVo. The assay can be described thus: Cytotoxicity against human LoVo cells after 72 hrs by MTT assay. The class given is functional, cell-based. An outline of the steps:
as §1

The test system of assay [20] is B16-F10. The assay can be described thus: Cytotoxicity against mouse B16F10 cells after 72 hrs by MTT assay. The class given is functional, cell-based. The note with it: B16-F10, 72 h. An outline of the steps: as §1
The test system of assay [21] is U-373MG ATCC. The assay can be described thus: Cytotoxicity against human U373 cells assessed as growth inhibition at 10 uM after 24 hrs by MTT assay. It is filed as functional, cell-based.
In assay [22] the test system is SK-MEL-28. The assay can be described thus: Cytotoxicity against human SK-MEL-28 cells assessed as growth inhibition at 10 uM after 24 hrs by MTT assay. It is filed as functional, cell-based.
Assay [23] relates to A549. The assay can be described thus: Cytotoxicity against human A549 cells assessed as growth inhibition at 10 uM after 24 hrs by MTT assay. The class given is functional, cell-based.
In assay [24] the test system is NHDF. The assay can be described thus: Cytotoxicity against human NHDF cells after 72 hrs by MTT assay. The class given is cell-based. An outline of the steps: as §1
Where [25] appears, read: Homo sapiens, PC-3, 72 h, read-out: IC50.
Where [26] appears, read: Homo sapiens, U-251, 72 h, read-out: IC50.
Where [27] appears, read: Homo sapiens, Hs 683, 72 h, read-out: IC50.
Setting [28] is: Homo sapiens, U373 MG, 72 h, read-out: IC50.
[29] abbreviates: Homo sapiens, MCF7, 72 h, read-out: IC50.
The mark [30] stands for this setting: Homo sapiens, A549, 72 h, read-out: IC50.
Where [31] appears, read: Homo sapiens, SK-MEL-28, 72 h, read-out: IC50.

Activity calls are given as the source filed them. The rule behind the calls is not given here. Bounds are passed on as bounds.

The record followed here is ChEMBL document CHEMBL2417525, “In vitro pharmacological and toxicological effects of norterpene peroxides isolated from the Red Sea sponge Diacarnus erythraeanus on normal and cancer cells” (J Nat Prod, 2013).

Consider `COC(=O)[C@@H](C)[C@H]1CC[C@@](C)(CCC2=C(C)CCCC2(C)C)OO1`, for which the IC50 entry in [1] (pc-3), in assay [2] (u-251), in assay [3] (hs 683), in assay [4] (u-373mg atcc), in assay [5] (mcf7) and in assay [6] (a549) was “ND(Unstable)” throughout. In addition, in [7] (sk-mel-28), the IC50 (commonly the concentration that inhibits the measured activity by half) is listed as “ND(Unstable)”.
Take `C=C1CCCC(C)(C)C1(O)CC/C(C)=C/CC[C@]1(C)CC[C@@H]([C@@H](C)C(=O)O)OO1` (stereo partly specified) [HURGHAPEROXIDE]: the IC50 in assay [1] (setting [25]) worked out at 73 µM; in [2] (setting [26]), 87 µM; in [3] (setting [27]), 37 µM; in assay [4] (setting [28]), 83 µM; in assay [5] (setting [29]) it was 45 µM; in assay [6] (setting [30]), 31 µM. The IC50 in [7] (setting [31]) came out at 73 µM.
`C=C1CCC[C@@H]2[C@@](C)(CC[C@@]3(C)CC[C@H]([C@H](C)C(=O)OC)OO3)[C@H](C)CC[C@@]12C`: the IC50 in [1] (setting [25]) stood at 44 µM; in [2] (setting [26]), 54 µM; in assay [3] (setting [27]), 35 µM; in assay [4] (setting [28]) it was 53 µM; in assay [5] (setting [29]), 36 µM; in [6] (setting [30]) it was 24 µM. In addition, in assay [7] (setting [31]), the IC50 is 44 µM.
For `C/C(=C\CC[C@]1(C)CC[C@@H]([C@@H](C)C(=O)O)OO1)CCC12OC1(C)CCCC2(C)C` (relative stereo), the IC50 in assay [1] (setting [25]) worked out at 2 µM; in [3] (setting [27]) it was 3 µM; in assay [4] (setting [28]) it was 7 µM; in assay [5] (setting [29]), 6 µM; in assay [6] (setting [30]), 3 µM; in assay [7] (setting [31]) it was 22 µM.
As to `CC1=C(CC[C@]2(C)O[C@H]2CC[C@]2(C)CC[C@@H]([C@@H](C)C(=O)O)OO2)C(C)(C)CCC1` (relative stereo), the IC50 in assay [1] (setting [25]) was 1 µM; in assay [3] (setting [27]) it was 3 µM; in assay [4] (setting [28]), 4 µM; in assay [5] (setting [29]) it was 4 µM; in [6] (setting [30]), 3 µM; in assay [7] (setting [31]), 15 µM.
As to `COC(=O)[C@H](C)[C@H]1CC[C@@](C)(CCC2=C(C)CCCC2(C)C)OO1` [NUAPAPUIN A METHYL ESTER], the IC50 in assay [1] (setting [25]) was 80 µM; in [2] (setting [26]) it was 91 µM; in assay [3] (setting [27]), 38 µM; in [4] (setting [28]), 99 µM; in assay [5] (setting [29]), 51 µM; in assay [6] (setting [30]) it was 25 µM. Besides, the 50% inhibitory concentration (IC50) in [7] (setting [31]) was found to be 80 µM.
On to `C=C1CCC[C@@H]2[C@@H](CC[C@@]3(C)CC[C@H]([C@H](C)C(=O)O)OO3)[C@H](C)CC[C@@]12C` [SIGMOSCEPTRELLIN B], for which the IC50 in assay [1] (setting [25]), in assay [2] (setting [26]), in assay [3] (setting [27]), in [4] (setting [28]), in [5] (setting [29]) and in [6] (setting [30]) was more than 100 µM each time. Further, the IC50 in assay [7] (setting [31]) is more than 100 µM.
Take `O=C1N[C@@H]2C(=C[C@H](O)[C@@H](O)[C@H]2O)c2cc3c(c(O)c21)OCO3` [NARCICLASINE]: the Activity in assay [8] is given as more than 85%.
As to `CC1=C(CC/C(C)=C/CC[C@@]2(C)CC[C@H]([C@H](C)C(=O)O)OO2)C(C)(C)CCC1`, the IC50 in assay [1] (setting [25]) came to 8 µM; in [9], 23 µM; in assay [2] (setting [26]), 8 µM; in assay [12], 3 µM; in assay [3] (setting [27]), 4 µM; in assay [19], 6 µM. In addition, the half-inhibitory concentration (IC50) came out at 3 µM in assay [20]; 7 µM in assay [4] (setting [28]); 7 µM in [5] (setting [29]); 3 µM in assay [6] (setting [30]); 8 µM in assay [7] (setting [31]); 26 µM in assay [24]. Further, the result in assay [10] and in [17] was inactive. The Activity in assay [11] and in assay [16] was 30% each time. Moreover, the result in assay [13] was Active. Further, the “growth inhibition (GI)” value in assay [14], in assay [15], in [18], in assay [21], in assay [22] and in assay [23] was “Active” throughout.
